# Shown are actives, neighbours in structure and some others; about 1.2% of the full set was active somewhere.
# CSN inh: CSN deneddylation inhibition; Purified CSN, SCF-Nedd8-OG deneddylation, fluorescence polarization; inhibition, % at 12.5 µM; 0.38% of 360,000 active;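 active = pattern-corrected inhibition above about 35%, with an unprinted fluorescence ratio check between 0.5 and 1.5, limit read from the data, passing the limit was not always enough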;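 note: 0% = enzyme with substrate and 100% = substrate without enzyme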
#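 Material: purified human Csn5 enzyme expressed in HEK293T cells / Medium: Tris buffer pH 7.5, NaCl, DTT, Tween-20, trehalose, ovalbumin / Compound dosing: 12.5 µM single point / Schedule: 90 min incubation of compound, enzyme and substrate at room temperature / Signal: fluorescence polarization of the substrate / Control set: no-enzyme wells high, enzyme-with-substrate wells low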
# Rtt109 Vps75: inhibitors of Candida albicans Rtt109/Vps75 histone acetyltransferase; 0.16% of 330,000 active; Q5AAJ8; inhibition, % at 34.9 µM; purified Rtt109/Vps75, ThioGlo CoA-SH fluorescence, 4 h; AID 540336;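 active = inhibition of at least 50% in every replicate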
# TPT1 inhibitor: blocks Candida albicans tRNA 2'-phosphotransferase | inhibition, % at 5 µM | 0.81% of 300,000 active | recombinant caTPT1, FP RNA substrate dephosphorylation;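 active = inhibition above the mean of all tested compounds plus 3 SD, set per screening campaign, cut at about 24% in these data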;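 note: plate controls were DMSO alone for no effect and ferristatin control at 100 nM for full effect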
# HNF4A DNA FP: change in binding of human HNF4 alpha to DNA; HNF4a-FITC DNA binding, fluorescence polarization, 1 h; activity change, % at 10 µM; 0.3% of 360,000 active; AID 1224865; in the data active = activity change above about 30%, passing the limit was not always enough
# Target sequence (P41235 whole entry, looked up): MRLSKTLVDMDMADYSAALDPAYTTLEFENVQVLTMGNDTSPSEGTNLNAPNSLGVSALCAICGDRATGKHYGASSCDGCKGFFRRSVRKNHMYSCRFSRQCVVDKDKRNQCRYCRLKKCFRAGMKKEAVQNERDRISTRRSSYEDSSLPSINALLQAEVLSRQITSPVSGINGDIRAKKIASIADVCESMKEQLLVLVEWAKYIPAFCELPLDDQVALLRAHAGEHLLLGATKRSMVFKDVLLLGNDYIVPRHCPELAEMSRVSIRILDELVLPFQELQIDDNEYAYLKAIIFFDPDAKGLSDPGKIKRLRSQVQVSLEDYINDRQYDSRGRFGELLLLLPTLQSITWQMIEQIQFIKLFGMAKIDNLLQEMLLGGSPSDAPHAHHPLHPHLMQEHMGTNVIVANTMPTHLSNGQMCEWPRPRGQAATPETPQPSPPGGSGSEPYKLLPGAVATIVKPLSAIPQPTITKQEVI
# The depositor's hits bear a star; i = inactive; ? = inconclusive; nt = not tested or not shown.
SMILES,CSN inh,Rtt109 Vps75,TPT1 inhibitor,HNF4A DNA FP
COc1ccccc1C(=O)NCC(=O)N=Nc1c(O)n(C(C)C)c2ccccc12,2,64*,2,-1
NC(=O)c1nsc(C(=O)N(Cc2ccccc2Cl)C(C(=O)NCC2CCCO2)c2ccc(O)cc2)c1N (centres undefined),0,-1,nt,-2
O=[N+]([O-])c1cc(C(F)(F)F)ccc1NCCOc1ccccc1,-7,2,-1,2
COc1cc2nc(NCCCN3CCN(C)CC3)n3nc(-c4ccccc4)nc3c2cc1OC,-1,82*,1,-1
COc1cc(OC)c(NC(=O)CN(C)S(=O)(=O)c2ccc(-c3ccc(=O)[nH]n3)s2)cc1Cl,-1,52*,2,-1
COc1ccc2c(CN3CCN(c4ccccc4OC)CC3)cc(=O)oc2c1,74*,nt,nt,11
COC(=O)c1ccc(CN2CCCC(C(=O)c3ccccc3OC)C2)cc1 (centres undefined),2,3,-4,-3
CC(C)(C)c1ccc(C(=O)CC(Sc2ccc(Cl)cc2)C(=O)O)cc1 (centres undefined),5,126*,3,-1
CCN(C(=O)CSc1nc(C)nc2sc(C)c(C)c12)C1CCS(=O)(=O)C1 (centres undefined),-3,0,nt,-2
Cc1ccc(OCC(=O)N(Cc2ccccc2)c2c(N)n(Cc3ccccc3)c(=O)[nH]c2=O)c(C)c1,6,8,0,-2
COc1ccc(NC(=O)CSc2nc3n[nH]c(C)c3c(=N)n2-c2ccc(Cl)c(C)c2)cc1OC,36*,-4,1,-2
Cc1ccc(S(=O)(=O)Nc2cc(C)cn(Cc3ccccc3)c2=O)cc1,14,-4,12,18
CCCCS(=O)(=O)/C=C\C=C/S(=O)(=O)CCCC,5,149*,-2,-3
Cc1cccc(/C=C(\C(=O)C(=O)O)c2ccc3ccccc3n2)c1,3,0,16,7
Cc1c2c(cc3c1[nH]c1ccccc13)C=NCC2,65*,-1,nt,64*
CC(/C=C1\SC(=S)N(CCC(=O)Nc2ccccc2O)C1=O)=C\c1ccccc1,36*,-6,18,47*
O=C(CC(=O)c1ccccc1)Nc1ccc(Cl)cc1,0,1,-3,42*
CCOc1ccc(N2C(=O)C(Cl)=C(N3CCOCC3)C2=O)cc1,3,116*,-4,2
N#Cc1ccc(-c2nc3ccc(Cl)cn3c2Cc2ccccc2C(F)(F)F)cc1,6,nt,nt,2
CCCCCCCCN1C(=O)[C@H](CC(=O)NCCCN2CCCC2=O)C[C@@]2(C(=O)OC)CCCCC=C12,48*,nt,nt,-4
CCOc1ccc(N2C(=O)/C(=C/c3cc(OC)c(OC)c(OC)c3)N(CC(=O)OC)C2=S)cc1,6,8,4,0
Fc1ccc(CN2CCN(c3ncccn3)CC2)cc1,37*,-4,1,1
COc1cc(CNCc2ccc(C)cc2)cc(OC)c1OC,-1,51*,-2,-3
O=C(CSc1ccccc1)N1CCCC(N2CCN(c3ccccc3)CC2)C1 (centres undefined),2,2,1,0
O=C(Nc1ccc(-c2cc3ccccc3oc2=O)c(Cl)c1)c1cccnc1,38*,-9,2,6
SMILES,CSN inh,Rtt109 Vps75,TPT1 inhibitor,HNF4A DNA FP
Cc1cccc(C)c1NC(=O)C(c1ccc(-c2ccccc2)cc1)n1c(=O)c(-c2ccco2)nc2ccccc21 (centres undefined),44*,nt,nt,21
O=C(COc1ccc(Cl)cc1)N1CCN(c2ccc([N+](=O)[O-])c(N3CCOCC3)c2)CC1,2,3,-1,0
CC1CC(=O)N(c2ccc(NCc3ccc(Cl)cc3)c([N+](=O)[O-])c2)C1=O (centres undefined),39*,-1,1,-3
COc1ccccc1C(=O)NNC(=O)CCCN1C(=O)/C(=C/c2cccs2)SC1=S,33,4,-1,40*
CC1=NN2C(=N)/C(=C\c3ccc(SCc4ccccc4)o3)C(=O)N=C2S1,8,-23,14,5
Cc1nc(SCc2ccc(Cl)c(Cl)c2)n[nH]1,3,-3,nt,118*
COc1ccccc1C1CC(c2cccs2)=Nc2ccccc2S1 (centres undefined),1,?,-10,-2
COc1ccc(N2CCN(C(=O)CSc3nnc(-c4cccnc4)n3-c3ccccc3)CC2)cc1,-1,53*,2,-1
O=C(COC(=O)c1cc([N+](=O)[O-])ccc1N1CCOCC1)Nc1ccc(Cl)cn1,2,-4,0,-1
COc1cccc(C2CC(c3ccccc3)=NN2S(=O)(=O)c2ccc(C)cc2)c1OC (centres undefined),76*,49,4,127
O=C1C(=Cc2cn(-c3ccccc3)nc2-c2ccc(OCc3ccc(Cl)cc3)cc2)SC(=S)N1CCS(=O)(=O)O,80*,nt,nt,-59
Cn1c(N)c(C(=O)N2CCN(c3ccccc3)CC2)c(=O)n(C)c1=O,-3,nt,nt,2
FC(F)(F)c1ccc(N2CCOCC2)c(Nc2nc3ccccc3n3cnnc23)c1,5,-8,0,30*

# Screening results as filed in PubChem BioAssay.
